Consider three molecules from PMC5346068 (ACS infectious diseases, 2017).

Each structure is given as a SMILES string. In brackets after ≈: the same amount, converted by molar mass. Entries after “also recorded” stand apart in the source; their conditions may differ.

Series [1] concerns the target T1, T. brucei MetRS (Trypanosoma brucei brucei, UniProt Q38C91).
T1 sequence (Q38C91 1-773): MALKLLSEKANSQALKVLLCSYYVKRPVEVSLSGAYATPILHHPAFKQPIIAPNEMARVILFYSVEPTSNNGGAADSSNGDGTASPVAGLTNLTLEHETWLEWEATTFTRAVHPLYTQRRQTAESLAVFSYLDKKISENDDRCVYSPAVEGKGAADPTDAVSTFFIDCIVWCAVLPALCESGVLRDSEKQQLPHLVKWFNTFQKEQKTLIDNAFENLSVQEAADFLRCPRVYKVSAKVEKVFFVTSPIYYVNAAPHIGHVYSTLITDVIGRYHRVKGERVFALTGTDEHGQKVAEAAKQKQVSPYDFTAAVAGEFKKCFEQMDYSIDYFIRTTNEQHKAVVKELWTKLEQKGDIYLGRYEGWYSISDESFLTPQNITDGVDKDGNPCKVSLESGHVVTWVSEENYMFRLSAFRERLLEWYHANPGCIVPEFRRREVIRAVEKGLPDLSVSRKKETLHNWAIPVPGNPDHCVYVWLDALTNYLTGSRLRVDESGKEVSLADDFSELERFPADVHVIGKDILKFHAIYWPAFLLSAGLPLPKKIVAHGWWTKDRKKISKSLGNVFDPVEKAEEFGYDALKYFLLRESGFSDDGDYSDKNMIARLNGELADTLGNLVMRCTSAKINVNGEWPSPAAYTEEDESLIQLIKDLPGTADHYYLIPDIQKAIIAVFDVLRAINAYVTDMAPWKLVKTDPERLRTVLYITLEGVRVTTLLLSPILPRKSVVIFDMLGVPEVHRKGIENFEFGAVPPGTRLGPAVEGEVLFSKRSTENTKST
Description: T. brucei MetRS inhibition assay. Type of series: biochemical.

In series [2] the test system is wild-type T. brucei. The series can be described thus: Wild-type T. brucei growth inhibition assay. Type of series: cell-based. The settings on record: Trypanosoma brucei, read-out: WT EC50.
In series [3] the test system is 1433-resistant T. brucei. The series can be described thus: microbe, parasite or virus in culture. Type of series: cell-based, Trypanosoma brucei. The settings on record: for EC50: Trypanosoma brucei, read-out: 1433 resistant EC50; for 1433 resistant EC50 / WT EC50: fold shift resistant vs wild-type.
Series [4] has as its system T. brucei. The series can be described thus: T. brucei in vitro growth inhibition. Type of series: cell-based. As to conditions: Trypanosoma brucei, read-out: T. brucei EC50.
A short description of series [5]: MRC5-SV2 human lung cell toxicity. Type of series: cell-based. As to conditions: MRC5-SV2 human lung cells.
Series [6] in a line: Aqueous solubility. The class given is physicochemical.
Series [7] in a line: Human plasma protein binding. Type of series: in vitro ADME.
A short description of series [8]: Human liver microsome clearance. Type of series: in vitro ADME. The settings on record: liver microsomes. For orientation: Microsomes from liver hold many membrane-bound enzymes, among them those of drug oxidation.
Series [9] is described as follows: Rat hepatocyte clearance. The class given is in vitro ADME. The settings on record: rat hepatocytes.
The nature of series [10]: logD 7.4. Type of series: physicochemical. The settings on record: pH 7.4.
A short description of series [11]: Mouse plasma and brain pharmacokinetics. Type of series: in vivo, female BALB/c mice. As to conditions: female, BALB/c, brain, ip, 10 mg/kg. The method, boiled down: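 Female BALB/c mice received a single intraperitoneal 10 mg/kg dose of test compound. Drug levels were measured in plasma and brain, and the brain-to-plasma ratio and brain concentration were taken at the 24 h time point.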

For series [12], the system named is T. b. brucei (GVR 35 strain). Description: Murine CNS infection model. The class given is in vivo, mouse. As to conditions: tail blood; for mice with no detectable parasitemia, day 28: 1 at 20 mg/kg/day days 21-25, Berenil single 40 mg/kg day 21. The method in brief:
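Mice were infected on day 0 with T. b. brucei GVR 35, in two groups of 5, and checked for parasitemia on day 14. The control group got a single 40 mg/kg Berenil dose on day 21, then vehicle (DMSO in PBS) on days 22–25. The treated group got test compound at 20 mg/kg/day on days 21–25 and again on days 28–32. Tail blood was examined on days 14, 28, 35, 39 and 43.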

The test system of series [13] is T. brucei rhodesiense. As to conditions: T. brucei rhodesiense mouse model of HAT; cited from earlier work.

Take `N=C(N)c1ccc(OCCCCCOc2ccc(C(=N)N)cc2)cc1` [Pentamidine, reference compound]: the “T. brucei MetRS inhibition” value in [1] (up to 10 µM) was “no T. brucei MetRS inhibition; also recorded: does not inhibit T. brucei MetRS”. For the same molecule, the half-maximal effective concentration (EC50) came to 1.5 ± 0.2 nM in [2] and 1.1 ± 0.1 nM in series [3]. In [3], the “1433 resistant EC50 / WT EC50” value turned out to be 0.73.
On to `OCCn1c(CNCCCNc2nc3ccccc3[nH]2)cc2c(Cl)cc(Cl)cc21` [Compound 1, 2-(2-(((3-((1H–Benzo[d]imidazol-2-yl)amino)propyl)amino)methyl)-4,6-dichloro-1H–indol-1-yl)ethan-1-ol], for which the EC50 in [4] was determined as 0.96 nM; in [5] it was 12000 nM; in series [2] it was 0.13 ± 0.01 nM; in series [3] it was 14 ± 1 nM. In series [6], this molecule displayed a solubility of 6.33 µM (≈ 2.74 µg/mL). Further, the free fraction (fraction unbound) in series [7] was below 0.001. This molecule also yielded a microsomal CLint in series [8] of 24 µL/min/mg. The “Rat Hepatocyte Clint” value in series [9] is 24.9 µL/min/10^6. This molecule also returned a log distribution coefficient (logD) in [10] of 4. The molecule also came in with a concentration at 24 h in series [11] of 31.6 ng/g. Also, the “mice with no detectable parasitemia, day 28” value in series [12] is on record as 3/5. The “parasitemia, day 39” value in series [12] is listed as “full relapse of parasites in the blood”. The same molecule displayed an IC50 in series [1] below 25 nM. Further, the “1433 resistant EC50 / WT EC50” value in series [3] was determined as 108. Moreover, the “efficacy in bloodstream infection mouse model” value in series [13] is listed as “cured a bloodstream infection”.
With `CC(=O)NCC(=O)O.CC(=O)NCC(=O)O.N=C(N)c1ccc(N=NNc2ccc(C(=N)N)cc2)cc1` [Berenil], in series [12], the “mice with no detectable parasitemia, day 28” value is “no detectable levels of parasitemia” and the “parasitemia, day 39” value is reported as “no detectable levels of parasitemia”. For the same molecule, in series [12] (day 43, group of 5 mice), the “mice showing a relapse, day 43” value turned out to be 2.

By EC50 is commonly meant the midpoint of the concentration-response curve. One may read the solubility as the dissolved amount per volume that the medium holds. A lower solubility goes with little dissolved substance. One may read the fraction unbound as the share of the substance not bound to proteins or other matrix. By microsomal CLint is commonly meant a measure of how fast metabolising enzymes remove a compound, apart from limits set by blood flow. A lower microsomal CLint goes with slow turnover. Usually logD stands for lipophilicity at a set pH, counting ionised and neutral species. Low readings indicate lower lipophilicity, high ones higher lipophilicity. In general, IC50 refers to the point on the concentration scale where inhibition reaches its midpoint.
